Drawing on ChEMBL document CHEMBL5661979, “Pharmacological inhibition of BMK1 suppresses tumor growth through promyelocytic leukemia protein” (Cancer Cell, 2010), this text covers IC50 and inhibition for one molecule.

Test [1] deals with STE20-like serine/threonine-protein kinase (Homo sapiens, UniProt Q9H2G2). Kind of test: Inhibition of SLK in human HeLa cells lysate pre incubated for 15 mins followed by ATP acyl phosphate probe addition and measured after 10 mins by LC-MS/MS analysis. It counts as subcellular.
Test [2] deals with Insulin-like growth factor 1 receptor (Homo sapiens, UniProt P08069). Kind of test: Inhibition of IGF1R in human HeLa cells lysate pre incubated for 15 mins followed by ADP acyl phosphate probe addition and measured after 10 mins by LC-MS/MS analysis. The test is classed as subcellular.
Test [3] concerns the target Serine/threonine-protein kinase MARK2 (Homo sapiens, UniProt Q7KZI7). Kind of test: Inhibition of MARK2 in human HeLa cells lysate pre incubated for 15 mins followed by ADP acyl phosphate probe addition and measured after 10 mins by LC-MS/MS analysis. The test is classed as subcellular.
For test [4], the target named is Serine/threonine-protein kinase tousled-like 2 (Homo sapiens, UniProt Q86UE8). Kind of test: Inhibition of TLK2 in human HeLa cells lysate at 50 uM pre incubated for 15 mins followed by ADP acyl phosphate probe addition and measured after 10 mins by LC-MS/MS analysis relative to control. The test is classed as subcellular. As to conditions: time 25.0 min.
The target of test [5] is Epidermal growth factor receptor (Homo sapiens, UniProt P00533). Nature of the test: Inhibition of EGFR in human HeLa cells lysate at 10 uM pre incubated for 15 mins followed by ADP acyl phosphate probe addition and measured after 10 mins by LC-MS/MS analysis relative to control. The note with it: time 25.0 min. The test is classed as subcellular.
Test [6] is described as follows: Inhibition of MST4/YSK1 in human HeLa cells lysate at 10 uM pre incubated for 15 mins followed by ADP acyl phosphate probe addition and measured after 10 mins by LC-MS/MS analysis relative to control. As to conditions: 25 min, condition cancer.
The target in test [7] is T1, Mitogen-activated protein kinase kinase kinase kinase 2 (Homo sapiens) (UniProt Q12851).
T1 sequence (whole entry): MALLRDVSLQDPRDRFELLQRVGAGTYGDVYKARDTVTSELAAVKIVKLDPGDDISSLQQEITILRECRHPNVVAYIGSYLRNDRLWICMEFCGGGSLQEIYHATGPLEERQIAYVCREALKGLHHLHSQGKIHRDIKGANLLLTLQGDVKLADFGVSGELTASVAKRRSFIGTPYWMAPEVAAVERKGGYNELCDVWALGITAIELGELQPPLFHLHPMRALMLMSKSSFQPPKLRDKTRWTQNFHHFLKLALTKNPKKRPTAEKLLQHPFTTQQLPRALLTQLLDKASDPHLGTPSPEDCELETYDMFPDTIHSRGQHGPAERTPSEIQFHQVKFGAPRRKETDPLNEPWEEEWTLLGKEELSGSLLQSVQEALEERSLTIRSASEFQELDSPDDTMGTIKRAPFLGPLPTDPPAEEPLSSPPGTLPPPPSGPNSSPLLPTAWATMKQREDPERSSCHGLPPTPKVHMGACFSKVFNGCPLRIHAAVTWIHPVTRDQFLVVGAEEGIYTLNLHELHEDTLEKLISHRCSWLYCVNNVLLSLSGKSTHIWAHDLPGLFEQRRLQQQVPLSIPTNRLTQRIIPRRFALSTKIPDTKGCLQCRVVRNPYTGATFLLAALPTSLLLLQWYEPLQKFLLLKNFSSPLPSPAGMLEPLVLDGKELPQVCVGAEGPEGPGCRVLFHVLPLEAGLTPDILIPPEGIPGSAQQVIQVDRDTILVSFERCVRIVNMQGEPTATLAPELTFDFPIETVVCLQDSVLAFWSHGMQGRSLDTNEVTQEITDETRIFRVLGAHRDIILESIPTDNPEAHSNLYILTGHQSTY
Kind of test: Inhibition of GCK in human HeLa cells lysate at 2 uM pre incubated for 15 mins followed by ADP acyl phosphate probe addition and measured after 10 mins by LC-MS/MS analysis relative to control. It counts as subcellular. As to conditions: time 25.0 min.

Test [8] deals with T2, Aurora kinase A (Homo sapiens) (UniProt O14965).
T2 sequence (whole entry): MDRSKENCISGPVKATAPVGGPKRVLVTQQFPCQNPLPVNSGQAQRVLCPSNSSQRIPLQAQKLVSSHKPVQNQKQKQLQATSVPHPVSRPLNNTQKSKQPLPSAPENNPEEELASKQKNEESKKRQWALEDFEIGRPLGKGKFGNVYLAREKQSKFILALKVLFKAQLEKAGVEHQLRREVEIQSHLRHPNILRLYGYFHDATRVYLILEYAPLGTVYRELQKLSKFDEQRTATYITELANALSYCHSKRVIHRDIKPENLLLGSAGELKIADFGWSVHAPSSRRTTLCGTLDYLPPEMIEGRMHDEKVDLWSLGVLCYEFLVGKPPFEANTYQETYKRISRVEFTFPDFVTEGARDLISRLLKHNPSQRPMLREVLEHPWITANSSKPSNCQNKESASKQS
Nature of the test: Inhibition of AurA in human HeLa cells lysate at 50 uM pre incubated for 15 mins followed by ATP acyl phosphate probe addition and measured after 10 mins by LC-MS/MS analysis relative to control. The test is classed as subcellular. The note with it: time 25.0 min. The procedure, abridged:
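KiNativ-type profiling in HeLa lysate (5 mg/mL total protein). Lysate preincubated 15 min with inhibitor at 50, 10, 2, 0.8 or 0 μM, then ATP or ADP acylphosphate probe added (5 μM final) for 10 min. Reaction stopped with urea and analysed by targeted MS, using up to four fragment ions per kinase peptide-probe conjugate. % inhibition calculated against untreated lysate. Duplicate reactions.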

The target of test [9] is Serine/threonine-protein kinase 3/4 (Homo sapiens) (UniProt Q13043+Q13188). Kind of test: Inhibition of MST1/2 in human HeLa cells lysate at 50 uM pre incubated for 15 mins followed by ATP acyl phosphate probe addition and measured after 10 mins by LC-MS/MS analysis relative to control. The note with it: time 25.0 min. It counts as subcellular.
The target in test [10] is Cyclin-dependent kinase 10 (Homo sapiens, UniProt Q15131). Nature of the test: Inhibition of CDK10 in human HeLa cells lysate at 50 uM pre incubated for 15 mins followed by ATP acyl phosphate probe addition and measured after 10 mins by LC-MS/MS analysis relative to control. The note with it: time 25.0 min. It counts as subcellular. The procedure, abridged: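 KiNativ profiling in HeLa lysate (5 mg/mL total protein). Lysate incubated 15 min with inhibitor at 50, 10, 2, 0.8 or 0 μM. ATP or ADP acylphosphate probe then added (5 μM final) and reacted 10 min. Reaction stopped with urea and analysed by targeted MS, using up to four fragment ions per kinase peptide-probe conjugate. % inhibition taken against untreated lysate. Run in duplicate.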

The target in test [11] is Phosphatidylinositol 4-kinase alpha (Homo sapiens, UniProt P42356). Kind of test: Inhibition of PIK4CA in human HeLa cells lysate at 10 uM pre incubated for 15 mins followed by ATP acyl phosphate probe addition and measured after 10 mins by LC-MS/MS analysis relative to control. The test is classed as subcellular. As to conditions: time 25.0 min.
In the next test the target is Ephrin type-A receptor 2 (Homo sapiens, UniProt P29317). Nature of the test: Inhibition of EphA2 in human HeLa cells lysate at 2 uM pre incubated for 15 mins followed by ATP acyl phosphate probe addition and measured after 10 mins by LC-MS/MS analysis relative to control. It counts as subcellular. The note with it: time 25.0 min.
The target in test [12] is Ephrin type-B receptor 4 (Homo sapiens) (UniProt P54760). Kind of test: Inhibition of EphB4 in human HeLa cells lysate at 2 uM pre incubated for 15 mins followed by ATP acyl phosphate probe addition and measured after 10 mins by LC-MS/MS analysis relative to control. The test is classed as subcellular. As to conditions: time 25.0 min.

Some results are limits rather than exact numbers.

Chain of Serine/threonine-protein kinase MARK2 (Q7KZI7 whole entry): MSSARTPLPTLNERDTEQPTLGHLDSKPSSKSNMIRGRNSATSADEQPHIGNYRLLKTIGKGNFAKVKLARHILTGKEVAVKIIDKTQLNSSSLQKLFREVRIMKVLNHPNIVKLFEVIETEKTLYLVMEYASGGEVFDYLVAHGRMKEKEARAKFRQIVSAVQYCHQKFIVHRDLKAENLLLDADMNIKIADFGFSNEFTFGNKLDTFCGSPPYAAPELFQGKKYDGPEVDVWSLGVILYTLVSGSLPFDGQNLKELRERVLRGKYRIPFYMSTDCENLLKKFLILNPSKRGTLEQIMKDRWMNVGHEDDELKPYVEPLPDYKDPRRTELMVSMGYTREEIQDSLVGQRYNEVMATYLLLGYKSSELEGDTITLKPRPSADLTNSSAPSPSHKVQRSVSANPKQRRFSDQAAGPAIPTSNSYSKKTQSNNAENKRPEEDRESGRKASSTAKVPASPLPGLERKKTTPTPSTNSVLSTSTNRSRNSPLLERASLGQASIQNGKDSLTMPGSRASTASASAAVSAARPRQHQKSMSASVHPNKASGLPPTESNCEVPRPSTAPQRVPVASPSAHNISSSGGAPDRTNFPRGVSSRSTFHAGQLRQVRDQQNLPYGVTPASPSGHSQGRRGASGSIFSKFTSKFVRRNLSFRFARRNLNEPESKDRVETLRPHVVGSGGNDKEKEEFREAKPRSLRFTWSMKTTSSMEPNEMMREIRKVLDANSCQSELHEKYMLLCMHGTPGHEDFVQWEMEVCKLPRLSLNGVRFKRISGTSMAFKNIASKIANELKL
Chain of Serine/threonine-protein kinase tousled-like 2 (Q86UE8 whole entry, looked up): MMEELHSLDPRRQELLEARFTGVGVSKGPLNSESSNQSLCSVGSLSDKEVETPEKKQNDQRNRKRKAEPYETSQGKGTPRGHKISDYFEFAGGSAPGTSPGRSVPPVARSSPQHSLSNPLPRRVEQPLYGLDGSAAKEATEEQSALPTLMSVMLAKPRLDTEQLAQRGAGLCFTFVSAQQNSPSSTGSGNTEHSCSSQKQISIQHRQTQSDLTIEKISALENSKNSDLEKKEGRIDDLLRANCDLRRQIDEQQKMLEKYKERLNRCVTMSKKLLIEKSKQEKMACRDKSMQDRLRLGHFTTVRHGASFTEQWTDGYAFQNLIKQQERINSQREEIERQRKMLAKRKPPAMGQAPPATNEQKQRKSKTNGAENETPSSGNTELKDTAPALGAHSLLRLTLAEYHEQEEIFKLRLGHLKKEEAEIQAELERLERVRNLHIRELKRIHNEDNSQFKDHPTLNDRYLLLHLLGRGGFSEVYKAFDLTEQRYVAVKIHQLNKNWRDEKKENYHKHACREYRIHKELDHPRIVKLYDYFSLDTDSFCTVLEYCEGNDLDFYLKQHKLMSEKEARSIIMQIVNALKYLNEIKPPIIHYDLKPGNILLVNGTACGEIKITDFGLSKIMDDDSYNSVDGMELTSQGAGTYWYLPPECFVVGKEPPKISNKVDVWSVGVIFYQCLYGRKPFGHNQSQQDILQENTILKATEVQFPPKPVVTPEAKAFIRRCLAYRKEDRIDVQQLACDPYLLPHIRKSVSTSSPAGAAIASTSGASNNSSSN
Chain of Ephrin type-B receptor 4 (Homo sapiens) (P54760 whole entry): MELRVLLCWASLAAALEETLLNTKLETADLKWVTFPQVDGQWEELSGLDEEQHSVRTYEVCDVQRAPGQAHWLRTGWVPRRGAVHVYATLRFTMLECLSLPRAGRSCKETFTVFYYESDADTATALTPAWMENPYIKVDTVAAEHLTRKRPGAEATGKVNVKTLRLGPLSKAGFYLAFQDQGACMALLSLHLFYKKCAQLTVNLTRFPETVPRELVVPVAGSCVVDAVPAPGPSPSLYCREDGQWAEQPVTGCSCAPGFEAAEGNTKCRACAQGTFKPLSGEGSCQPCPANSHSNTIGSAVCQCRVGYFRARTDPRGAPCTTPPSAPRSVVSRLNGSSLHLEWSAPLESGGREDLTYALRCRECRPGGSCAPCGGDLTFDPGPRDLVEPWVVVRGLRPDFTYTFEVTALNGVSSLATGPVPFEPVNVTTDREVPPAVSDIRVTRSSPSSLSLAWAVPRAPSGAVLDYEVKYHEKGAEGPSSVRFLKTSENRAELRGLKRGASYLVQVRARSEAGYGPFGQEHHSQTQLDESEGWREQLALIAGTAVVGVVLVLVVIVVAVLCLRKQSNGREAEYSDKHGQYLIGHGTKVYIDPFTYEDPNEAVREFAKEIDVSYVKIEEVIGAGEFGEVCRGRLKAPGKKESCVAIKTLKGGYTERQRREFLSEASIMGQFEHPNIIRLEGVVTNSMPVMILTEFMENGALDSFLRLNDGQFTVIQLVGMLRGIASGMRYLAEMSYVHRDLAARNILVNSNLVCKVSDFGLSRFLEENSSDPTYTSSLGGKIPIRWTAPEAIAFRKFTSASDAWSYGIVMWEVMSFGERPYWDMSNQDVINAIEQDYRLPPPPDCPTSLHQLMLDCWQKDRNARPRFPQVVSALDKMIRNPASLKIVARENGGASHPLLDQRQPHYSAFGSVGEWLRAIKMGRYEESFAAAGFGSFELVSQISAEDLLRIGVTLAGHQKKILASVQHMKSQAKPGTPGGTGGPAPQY
Chain of Epidermal growth factor receptor (P00533 whole entry): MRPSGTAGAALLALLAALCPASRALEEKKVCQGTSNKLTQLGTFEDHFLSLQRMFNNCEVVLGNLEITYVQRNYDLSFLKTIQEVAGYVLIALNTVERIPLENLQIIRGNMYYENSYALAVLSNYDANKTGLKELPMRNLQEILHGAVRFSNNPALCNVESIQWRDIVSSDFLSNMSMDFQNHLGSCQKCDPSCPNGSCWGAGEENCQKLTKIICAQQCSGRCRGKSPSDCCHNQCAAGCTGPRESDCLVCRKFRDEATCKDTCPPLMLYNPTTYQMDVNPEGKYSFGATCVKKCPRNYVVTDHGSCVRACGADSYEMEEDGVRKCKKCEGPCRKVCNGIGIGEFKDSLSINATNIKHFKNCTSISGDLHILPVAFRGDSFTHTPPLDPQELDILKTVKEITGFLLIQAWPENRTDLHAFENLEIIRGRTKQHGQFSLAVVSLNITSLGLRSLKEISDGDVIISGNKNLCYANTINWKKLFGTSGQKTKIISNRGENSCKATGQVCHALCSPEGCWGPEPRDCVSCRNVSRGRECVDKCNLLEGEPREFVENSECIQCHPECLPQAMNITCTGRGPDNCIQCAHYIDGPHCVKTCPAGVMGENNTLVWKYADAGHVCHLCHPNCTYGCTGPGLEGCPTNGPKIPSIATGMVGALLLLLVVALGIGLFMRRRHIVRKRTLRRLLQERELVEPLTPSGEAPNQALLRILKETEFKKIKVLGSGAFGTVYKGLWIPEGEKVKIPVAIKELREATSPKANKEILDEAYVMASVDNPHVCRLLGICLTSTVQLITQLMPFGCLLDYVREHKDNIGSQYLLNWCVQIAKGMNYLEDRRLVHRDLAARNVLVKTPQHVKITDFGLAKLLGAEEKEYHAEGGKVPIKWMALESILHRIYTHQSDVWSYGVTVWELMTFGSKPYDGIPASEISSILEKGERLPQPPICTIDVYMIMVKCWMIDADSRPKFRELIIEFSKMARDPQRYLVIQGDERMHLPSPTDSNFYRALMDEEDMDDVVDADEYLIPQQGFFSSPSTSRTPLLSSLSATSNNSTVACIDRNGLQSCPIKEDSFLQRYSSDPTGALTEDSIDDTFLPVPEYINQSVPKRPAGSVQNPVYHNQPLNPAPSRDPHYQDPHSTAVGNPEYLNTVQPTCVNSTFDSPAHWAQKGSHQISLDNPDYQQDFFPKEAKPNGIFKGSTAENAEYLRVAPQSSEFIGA
Chain of Serine/threonine-protein kinase 3/4 (Homo sapiens) (Q13043 whole entry, looked up): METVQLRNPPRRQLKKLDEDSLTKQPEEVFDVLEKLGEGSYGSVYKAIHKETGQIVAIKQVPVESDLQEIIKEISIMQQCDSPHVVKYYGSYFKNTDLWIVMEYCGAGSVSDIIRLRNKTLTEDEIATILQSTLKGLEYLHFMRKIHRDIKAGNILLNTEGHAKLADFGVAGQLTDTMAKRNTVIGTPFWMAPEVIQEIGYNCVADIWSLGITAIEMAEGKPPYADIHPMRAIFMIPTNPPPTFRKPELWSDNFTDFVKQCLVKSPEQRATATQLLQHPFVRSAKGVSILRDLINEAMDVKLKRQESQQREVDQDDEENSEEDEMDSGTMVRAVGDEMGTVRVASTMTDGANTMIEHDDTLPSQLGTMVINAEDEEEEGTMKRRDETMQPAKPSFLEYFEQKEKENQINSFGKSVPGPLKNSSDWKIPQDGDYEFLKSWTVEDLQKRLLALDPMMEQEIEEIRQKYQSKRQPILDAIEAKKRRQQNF
Chain of Serine/threonine-protein kinase 3/4 (Homo sapiens) (Q13188 whole entry, looked up): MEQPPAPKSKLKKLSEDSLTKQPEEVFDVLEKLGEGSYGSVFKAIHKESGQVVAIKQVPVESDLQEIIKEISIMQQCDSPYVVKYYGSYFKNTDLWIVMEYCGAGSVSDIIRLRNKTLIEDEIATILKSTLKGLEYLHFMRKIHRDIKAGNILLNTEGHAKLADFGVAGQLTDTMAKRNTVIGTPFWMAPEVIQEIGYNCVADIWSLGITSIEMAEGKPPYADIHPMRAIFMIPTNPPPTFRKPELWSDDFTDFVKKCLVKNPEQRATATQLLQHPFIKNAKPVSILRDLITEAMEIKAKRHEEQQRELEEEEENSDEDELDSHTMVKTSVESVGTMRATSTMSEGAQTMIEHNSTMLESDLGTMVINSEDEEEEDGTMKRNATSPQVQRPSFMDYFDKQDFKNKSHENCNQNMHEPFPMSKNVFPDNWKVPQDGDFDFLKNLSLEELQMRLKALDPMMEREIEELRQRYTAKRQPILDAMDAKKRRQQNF

What is called IC50 is the concentration that gives 50% inhibition. Low values mean higher potency, high ones lower potency. One may read the inhibition as the change of the read-out against control, counted positive when it falls. Regarding `CCOc1cc(N2CCC(O)CC2)ccc1Nc1ncc2c(n1)N(C)c1ccccc1C(=O)N2C`, the IC50 in [1], in test [2] and in test [3] was over 50 µM in each case. The inhibition in test [4] is -2.4%; in test [5] it was 9.9%; in test [7], 22.6%; in test [8], 13.1%; in [9], 11.3%; in test [10], -0.4%. Besides, the figures for the inhibition (in test [11]; against Ephrin type-A receptor 2; in test [12]) were 7.7%, -7.6% and -5.4%, respectively. Besides, the inhibition at 10 µM in test [6] turned out to be 7.9%.
